Laboratory results: ChEMBL document CHEMBL1629633, “Prevalence of sulfonamide resistance genes in bacterial isolates from manured agricultural soils and pig slurry in the United Kingdom” (2009)

Tests used:
[1] = tested on: Pseudomonas lini; assay: Antimicrobial activity against Pseudomonas lini isolate C701 harboring sul1 to sul3 genes assessed as antibiotic resistance breakpoint by agar dilution method; format: functional
How it was run: (§1)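 Agar dilution on Iso-Sensitest agar for MICs and resistance breakpoints. Each isolate's inoculum (100 μl) was adjusted to OD600 0.4. Isolates came from soil cores of a field given pig slurry, or from the pig slurry itself. They were picked from nonselective or antibiotic plates incubated aerobically at 28°C, purified by restreaking, checked for sul genes by PCR and identified by 16S rRNA sequencing.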

[2] = tested on: Acinetobacter lwoffii; assay: Antimicrobial activity against Acinetobacter lwoffii isolate C141 harboring sul1 to sul3 genes assessed as antibiotic resistance breakpoint by agar dilution method; format: functional; how it was run: as §1
[3] = tested on: Shigella flexneri; assay: Antimicrobial activity against Shigella flexneri isolate C506 harboring sul1 to sul3 genes assessed as antibiotic resistance breakpoint by agar dilution method; format: functional
How it was run: (§2)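 Isolates were recovered from manured clay soil or pig slurry on Iso-Sensitest agar at 28°C. sul genes were detected by PCR, and identity was assigned by ~800 bp 16S rRNA sequencing. MICs and resistance breakpoints were found by agar dilution on Iso-Sensitest agar, with each inoculum (100 μl) adjusted to OD600 0.4.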

[4] = tested on: Pseudomonas putida; assay: Antimicrobial activity against Pseudomonas putida isolate C231 harboring sul1 to sul3 genes assessed as antibiotic resistance breakpoint by agar dilution method; format: functional; how it was run: as §1
[5] = tested on: Acinetobacter lwoffii; assay: Antimicrobial activity against Acinetobacter lwoffii isolate C15 harboring sul1 to sul3 genes assessed as antibiotic resistance breakpoint by agar dilution method; format: functional; how it was run: as §1
[6] = tested on: Acinetobacter lwoffii; assay: Antimicrobial activity against Acinetobacter lwoffii isolate C37 harboring sul1 to sul3 genes assessed as antibiotic resistance breakpoint by agar dilution method; format: functional; how it was run: as §1
[7] = tested on: Acinetobacter calcoaceticus; assay: Antimicrobial activity against Acinetobacter calcoaceticus isolate C35 harboring sul1 to sul3 genes assessed as antibiotic resistance breakpoint by agar dilution method; format: functional; how it was run: as §1
[8] = tested on: Acinetobacter rhizosphaerae; assay: Antimicrobial activity against Acinetobacter rhizosphaerae isolate C44 harboring sul1 to sul3 genes assessed as antibiotic resistance breakpoint by agar dilution method; format: functional; how it was run: as §1
[9] = tested on: Acinetobacter calcoaceticus; assay: Antimicrobial activity against Acinetobacter calcoaceticus isolate C36 harboring sul1 to sul3 genes assessed as antibiotic resistance breakpoint by agar dilution method; format: functional; how it was run: as §1
[10] = tested on: Bacillus psychrodurans; assay: Antimicrobial activity against Bacillus psychrodurans isolate C328 harboring sul1 to sul3 genes assessed as antibiotic resistance breakpoint by agar dilution method; format: functional, Psychrobacillus psychrodurans; how it was run: as §1
[11] = Antimicrobial activity against Psychrobacter ikaite isolate C20 harboring sul1 to sul3 genes assessed as antibiotic resistance breakpoint by agar dilution method; format: functional; how it was run: as §1
[12] = tested on: Aerococcus viridans; assay: Antimicrobial activity against Aerococcus viridans isolate PGS21 harboring sul1 to sul3 genes assessed as antibiotic resistance breakpoint by agar dilution method; format: functional; how it was run: as §1
[13] = tested on: Aerococcus viridans; assay: Antimicrobial activity against Aerococcus viridans isolate PGS22 harboring sul1 to sul3 genes assessed as antibiotic resistance breakpoint by agar dilution method; format: functional; how it was run: as §1
[14] = tested on: Arthrobacter arilaitensis; assay: Antimicrobial activity against Arthrobacter arilaitensis isolate C361 harboring sul1 to sul3 genes assessed as antibiotic resistance breakpoint by agar dilution method; format: functional, Glutamicibacter arilaitensis; how it was run: as §1
[15] = tested on: Acinetobacter lwoffii; assay: Antimicrobial activity against Acinetobacter lwoffii isolate C2 harboring sul1 to sul3 genes assessed as antibiotic resistance breakpoint by agar dilution method; format: functional; how it was run: as §1
[16] = tested on: Acinetobacter baumannii; assay: Antimicrobial activity against Acinetobacter baumannii isolate C442 harboring sul1 to sul3 genes assessed as antibiotic resistance breakpoint by agar dilution method; format: functional; how it was run: as §1
[17] = tested on: Pseudomonas borealis; assay: Antimicrobial activity against Pseudomonas borealis isolate C5 harboring sul1 to sul3 genes assessed as antibiotic resistance breakpoint by agar dilution method; format: functional; how it was run: as §1
[18] = Antimicrobial activity against Psychrobacter ikaite isolate C713 harboring sul1 to sul3 genes assessed as antibiotic resistance breakpoint by agar dilution method; format: functional; how it was run: as §2
[19] = Antimicrobial activity against Acinetobacter sp. An9 isolate PGS49 harboring sul1 to sul3 genes assessed as antibiotic resistance breakpoint by agar dilution method; format: functional; how it was run: as §1
[20] = tested on: Lysinibacillus sphaericus; assay: Antimicrobial activity against Bacillus sphaericus isolate C237 harboring sul1 to sul3 genes assessed as antibiotic resistance breakpoint by agar dilution method; format: functional; how it was run: as §1
[21] = tested on: Acinetobacter lwoffii; assay: Antimicrobial activity against Acinetobacter lwoffii isolate PGS47 harboring sul1 to sul3 genes assessed as antibiotic resistance breakpoint by agar dilution method; format: functional; how it was run: as §1
[22] = Antimicrobial activity against Acinetobacter sp. N2 isolate C439 harboring sul1 to sul3 genes assessed as antibiotic resistance breakpoint by agar dilution method; format: functional; how it was run: as §1
[23] = Antimicrobial activity against Psychrobacter sp. DY9-2 isolate C711 harboring sul1 to sul3 genes assessed as antibiotic resistance breakpoint by agar dilution method; format: functional; how it was run: as §2
[24] = tested on: Psychrobacter frigidicola; assay: Antimicrobial activity against Psychrobacter frigidicola isolate C712 harboring sul1 to sul3 genes assessed as antibiotic resistance breakpoint by agar dilution method; format: functional; how it was run: as §1

CC1(C)S[C@@H]2[C@H](NC(=O)[C@H](N)c3ccccc3)C(=O)N2[C@H]1C(=O)O [AMPICILLIN]
Activity [1]: 16 µg/mL | Activity [2]: 16 µg/mL | Activity [3]: 16 µg/mL | Activity [4]: 16 µg/mL

O=C(N[C@H](CO)[C@H](O)c1ccc([N+](=O)[O-])cc1)C(Cl)Cl [CHLORAMPHENICOL]
Activity [5]: 16 µg/mL | Activity [6]: 16 µg/mL | Activity [7]: 16 µg/mL | Activity [8]: 16 µg/mL | Activity [9]: 16 µg/mL | Activity [10]: 16 µg/mL | Activity [11]: 16 µg/mL | Activity [12]: 16 µg/mL | Activity [13]: 16 µg/mL | Activity [14]: 16 µg/mL | Activity [15]: 16 µg/mL | Activity [2]: 16 µg/mL | Activity [3]: 16 µg/mL | Activity [4]: 16 µg/mL | Activity [16]: 16 µg/mL | Activity [17]: 16 µg/mL | Activity [18]: 16 µg/mL

NC[C@@H]1O[C@H](O[C@H]2[C@@H](O)[C@H](O[C@@H]3[C@@H](O)[C@H](N)C[C@H](N)[C@H]3O[C@H]3O[C@H](CN)[C@@H](O)[C@H](O)[C@H]3N)O[C@@H]2CO)[C@H](N)[C@@H](O)[C@@H]1O [FRAMYCETIN]
Activity [5]: 8 µg/mL | Activity [8]: 8 µg/mL | Activity [10]: 8 µg/mL | Activity [13]: 8 µg/mL | Activity [14]: 8 µg/mL | Activity [2]: 8 µg/mL | Activity [3]: 8 µg/mL | Activity [4]: 8 µg/mL

NC[C@H]1O[C@H](O[C@H]2[C@H](O)[C@@H](O[C@H]3O[C@H](CO)[C@@H](O)[C@H](N)[C@H]3O)[C@H](N)C[C@@H]2N)[C@H](O)[C@@H](O)[C@@H]1O [KANAMYCIN]
Activity [10]: 16 µg/mL | Activity [2]: 16 µg/mL | Activity [3]: 16 µg/mL

CCn1cc(C(=O)O)c(=O)c2ccc(C)nc21 [NALIDIXIC ACID]
Activity [5]: 16 µg/mL | Activity [6]: 16 µg/mL | Activity [7]: 16 µg/mL | Activity [19]: 16 µg/mL | Activity [8]: 16 µg/mL | Activity [9]: 16 µg/mL | Activity [10]: 16 µg/mL | Activity [20]: 16 µg/mL | Activity [11]: 16 µg/mL | Activity [21]: 16 µg/mL | Activity [13]: 16 µg/mL | Activity [14]: 16 µg/mL | Activity [1]: 16 µg/mL | Activity [15]: 16 µg/mL | Activity [2]: 16 µg/mL | Activity [3]: 16 µg/mL | Activity [22]: 16 µg/mL | Activity [4]: 16 µg/mL | Activity [16]: 16 µg/mL | Activity [23]: 16 µg/mL | Activity [18]: 16 µg/mL | Activity [24]: 16 µg/mL

COc1cc(Cc2cnc(N)nc2N)cc(OC)c1OC [TRIMETHOPRIM]
Activity [5]: 16 µg/mL | Activity [6]: 16 µg/mL | Activity [7]: 16 µg/mL | Activity [8]: 16 µg/mL | Activity [9]: 16 µg/mL | Activity [20]: 16 µg/mL | Activity [11]: 16 µg/mL | Activity [1]: 16 µg/mL | Activity [15]: 16 µg/mL | Activity [2]: 16 µg/mL | Activity [3]: 16 µg/mL | Activity [22]: 16 µg/mL | Activity [23]: 16 µg/mL | Activity [18]: 16 µg/mL | Activity [24]: 16 µg/mL
